Reference: ChEMBL document CHEMBL1153014, “Synthesis and antimicrobial properties of polymerizable quaternary ammoniums” (Eur J Med Chem, 2009)

Assays:
[1] = tested on: Aspergillus niger; assay: Microbicidal activity against Aspergillus niger ATCC 6275 after 7 days by microtiter plate method; type: functional; details: ATCC 6275, 168 h
How it was run: (§1)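 Fungal MIC microplates are kept 7 days. 100 µL from each of the three concentrations above the MIC is subcultured onto agent-free TSA or SDA plates. MLC is the lowest concentration giving no growth.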

[2] = tested on: Pseudomonas aeruginosa; assay: Microbicidal activity against Pseudomonas aeruginosa ATCC 9027 after 5 days by microtiter plate method; type: functional; details: ATCC 9027, 120 h
How it was run: (§2)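 Bacterial MIC microtiter plates are held 5 days. For each of the three concentrations above the MIC, 100 µL is plated on TSA or SDA plates. MLC is the first concentration showing no growth after subculture.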

[3] = tested on: Staphylococcus aureus; assay: Microbiostatic activity against Staphylococcus aureus ATCC 6538 after 24 hrs by turbidimetric method; type: functional; details: ATCC 6538, 24 h
How it was run: (§3)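 Exponential-phase bacteria are grown overnight on TSA, then overnight at 30 °C in M9G (pH 7.0). Suspension is adjusted to OD660 0.05 (about 5·10^6–5·10^7 cfu/mL), verified by plate count. Automated serial dilutions of agent in deionised water are inoculated and incubated 24 h at 30 °C. MIC is the first concentration without turbidity.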

[4] = tested on: Pseudomonas aeruginosa; assay: Microbiostatic activity against Pseudomonas aeruginosa ATCC 9027 after 24 hrs by turbidimetric method; type: functional; details: ATCC 9027, 24 h; how it was run: as §3
[5] = tested on: Candida albicans; assay: Microbicidal activity against Candida albicans ATCC 10231 after 7 days by microtiter plate method; type: functional; details: ATCC 10231, 168 h; how it was run: as §1
[6] = tested on: Candida albicans; assay: Microbiostatic activity against Candida albicans ATCC 10231 after 72 hrs by turbidimetric method; type: functional; details: ATCC 10231, 72 h
How it was run: (§4)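 Turbidimetric broth microdilution: automated serial dilutions of agent in sterile deionised water, then inoculation. Spores come from 5–7 day SDA cultures at 25 °C, harvested in M9G (pH 5.0) and gauze-filtered to remove mycelium. Inoculum is set to 5·10^6–5·10^7 spores/mL by counting cell. Incubation is 72 h at 25 °C. MIC is the first concentration with no turbidity.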

[7] = Critical micelle concentration by conductimetry; type: physicochemical
[8] = tested on: Staphylococcus aureus; assay: Microbicidal activity against Staphylococcus aureus ATCC 6538 after 5 days by microtiter plate method; type: functional; details: ATCC 6538, 120 h; how it was run: as §2
[9] = tested on: Aspergillus niger; assay: Microbiostatic activity against Aspergillus niger ATCC 6275 after 72 hrs by turbidimetric method; type: functional; details: ATCC 6275, 72 h; how it was run: as §4

| MIC [3] [µM] | MIC [4] [µM] | MIC [6] [µM] | CMC [7] | MIC [9] [µM] | SMILES | MLC [1] [µM] | MLC [2] [µM] | MLC [5] [µM] | MLC [8] [µM] |
| --- | --- | --- | --- | --- | --- | --- | --- | --- | --- |
| 34.7 | 58.4 | 14.8 | 9.66 ×10⁻⁴ mol/L | 14.8 | C=CC(=O)OCCCCCCCCCCC[N+](C)(C)CCCCCCCCCCCC.[Br-] | 14.8 | 64.7 | 15.4 | 34.7 |
| 64.8 | 79.9 | 19 | 2.79 mM | 19 | C=CC(=O)OCCCCCCCCCCC[N+](C)(C)CCCCCCCCCC.[Br-] | 19.3 | 188 | 30.4 | 72.6 |
| 275 | 237 | 24 | 1.95 mM | 237 | C=CC(=O)OCC[N+](C)(C)CCCCCCCCCCCCCCCC.[Br-] | 283 | 283 | 24.7 | 283 |
| 104 | 44.8 | 16.8 | 4.68 ×10⁻⁴ mol/L | 24.9 | C=CC(=O)OCCCCCCCCCCC[N+](C)(C)CCCCCCCCCCCCCC.[Br-] | 24.9 | 103 | 16.8 | 164 |
| 209 | 132 | 27.1 | 1.66 ×10⁻⁴ mol/L | 31.4 | C=CC(=O)OCCCCCCCCCCC[N+](C)(C)CCCCCCCCCCCCCCCC.[Br-] | 40.4 | 317 | 40.4 | 274 |

Further lines, the molecule ahead of its results:

| SMILES | MIC [3] [µM] | MIC [4] [µM] | MIC [6] [µM] | CMC [7] | MIC [9] [µM] | MLC [1] [µM] | MLC [2] [µM] | MLC [5] [µM] | MLC [8] [µM] |
| --- | --- | --- | --- | --- | --- | --- | --- | --- | --- |
| C=CC(=O)OCC[N+](C)(C)Cc1ccccc1.[Br-] | > 2000 | > 2000 | > 2000 | 4.6 ×10⁻² mol/L | 507 | 600 | > 2000 | > 2000 | > 2000 |
| C=CC(=O)OCC[N+](C)(C)CCCCCCCCCCCC.[Br-] | 71.1 | 71.1 | 63.8 | 6.45 mM | 63.8 | 63.8 | 71.1 | 63.8 | 71.1 |
| C=CC(=O)OCC[N+](C)(C)CCCCCCCCCC.[Br-] | 356 | 356 | 278 | 1.16 ×10⁻² mol/L | 175 | 280 | 416 | 359 | 359 |
| C=CC(=O)OCCCCCCCCCCC[N+](C)(C)Cc1ccccc1.[Br-] | 244 | 154 | 154 | 3.34 ×10⁻² mol/L | 154 | 238 | 447 | 447 | 306 |
| C=CC(=O)OCC[N+](C)(C)CCCCCCCCCCCCCC.[Br-] | 178 | 112 | 18.1 | 2.99 mM | 178 | 232 | 114 | 18.4 | 232 |
